Here are results for 25 compounds from ChEMBL document CHEMBL1124989, “8-Substituted 5-[(aminoalkyl)amino]-6H-v-triazolo[4,5,1-de]acridin-6-ones as potential antineoplastic agents. Synthesis and biological activity” (J Med Chem, 1990).

Each structure is given as a SMILES string. Converted amounts (≈) assume the structure as drawn.

One assay relates to HeLa. Description: In vitro cytotoxicity against HeLa S3 cell lines. It counts as functional, cell-based. The note with it: Homo sapiens.
Assay [1] concerns P388. Description: In vivo antileukemic activity against P388 leukemia at dose 50 mp/kg administered intraperitoneally. It counts as functional, Mus musculus. In a few lines:
(§1)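 BDF1 mice implanted ip with 10^6 P388 cells. Compound given ip as aqueous solution containing 3 equiv of L-lactic acid on days 1-5. Activity expressed as T/C (%); T/C ≥ 125% taken as statistically significant antileukemic activity.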

In assay [2] the test system is P388. Description: In vivo antileukemic activity against P388 leukemia at dose 8 mp/kg administered intraperitoneally. Format: functional, Mus musculus. In a few lines:
as §1

In assay [3] the test system is P388. Description: In vivo antileukemic activity against P388 leukemia at dose 25 mp/kg administered intraperitoneally (30 days survivors, 3/6).
Assay [4] relates to P388. Put plainly: In vivo antileukemic activity against P388 leukemia at dose 25 mp/kg administered intraperitoneally. Format: functional, Mus musculus. The method, boiled down: as §1
Assay [5] has as its system P388. Put plainly: In vivo antileukemic activity against P388 leukemia at dose 100 mp/kg administered intraperitoneally. It counts as functional, Mus musculus. In a few lines:
as §1

Assay [6] has as its system P388. Put plainly: In vivo antileukemic activity against P388 leukemia at dose 12.5 mp/kg administered intraperitoneally. Format: functional, Mus musculus.
The subject of assay [7] is P388. Description: In vivo antileukemic activity against P388 leukemia at dose 40 mp/kg administered intraperitoneally. It counts as functional, Mus musculus. In a few lines:
as §1

Assay [8] concerns P388. Description: In vivo antileukemic activity against P388 leukemia at dose 25 mp/kg administered intraperitoneally (30 days survivors, 2/6).
For assay [9], the system named is P388. Description: In vivo antileukemic activity against P388 leukemia at dose 12.5 mp/kg administered intraperitoneally (30 days survivors, 3/6). Format: functional, Mus musculus.

In the case of `CN(C)CCCNc1ccc2nnn3c4ccc(Cl)cc4c(=O)c1c23`, the 50% inhibitory concentration (IC50) in the assay on HeLa amounted to 0.13 µg/mL (≈ 0.365 µM). The compound also yielded a T/C with P388 [1] of 111%.
In the assay with HeLa, `CCN(CC)CCNc1ccc2nnn3c4ccc(O)cc4c(=O)c1c23` gave an IC50 of 0.05 µg/mL (≈ 0.142 µM). Further, in the assay with P388 [2], the T/C was found to be 190%.
As for `CN(C)CCCNc1ccc2nnn3c4ccc(O)cc4c(=O)c1c23`, the half-maximal inhibitory concentration (IC50) in the assay with HeLa turned out to be 0.08 µg/mL (≈ 0.237 µM). In the assay on P388 [3], this compound returned a T/C of 320%.
For `CN(C)CCCNc1ccc2nnn3c4ccc([N+](=O)[O-])cc4c(=O)c1c23`, inhibition with HeLa was half-maximal at 0.12 µg/mL (≈ 0.328 µM) (IC50). Moreover, the T/C in the assay on P388 [4] is on record as 110%.
Compound `CCN(CC)CCNc1ccc2nnn3c4ccccc4c(=O)c1c23` had an IC50 in the assay with HeLa of 0.42 µg/mL (≈ 1.25 µM). The T/C in the assay on P388 [5] was 160%.
In the case of `CCN(CC)CCNc1ccc2nnn3c4ccc(OC)cc4c(=O)c1c23`, in the assay on HeLa, the IC50 was 0.16 µg/mL (≈ 0.438 µM). This compound gave a T/C with P388 [6] of 120%.
`CN(C)CCCNc1ccc2nnn3c4ccccc4c(=O)c1c23` displayed a 50% inhibitory concentration (IC50) in the assay on HeLa of 0.28 µg/mL (≈ 0.871 µM). The same compound returned a T/C in the assay on P388 [5] of 133%.
In the case of `CN(C)CCNc1ccc2nnn3c4ccccc4c(=O)c1c23`, half-maximal inhibition with HeLa (IC50) was put at 0.21 µg/mL (≈ 0.683 µM). This compound came in with a T/C with P388 [5] of 180%.
In the case of `CCN(CC)CCNc1ccc2nnn3c4ccc(Cl)cc4c(=O)c1c23`, inhibition with HeLa was half-maximal at 0.13 µg/mL (≈ 0.351 µM) (IC50). The T/C in the assay on P388 [6] was 111%.
In turn, `COc1ccc2c(c1)c(=O)c1c(NCCCN(C)C)ccc3nnn2c31` showed an IC50 in the assay on HeLa of 0.17 µg/mL (≈ 0.484 µM).
The compound `CCN(CC)CCNc1ccc2nnn3c4ccc(C)cc4c(=O)c1c23` registered an IC50 with HeLa of 0.21 µg/mL (≈ 0.601 µM). In the assay on P388 [7], the T/C is listed as 133%.
In turn, `CN(C)CCNc1ccc2nnn3c4ccc([N+](=O)[O-])cc4c(=O)c1c23` displayed a 50% inhibitory concentration (IC50) in the assay with HeLa of 0.11 µg/mL (≈ 0.312 µM). Moreover, the T/C with P388 [4] was 130%.
Turning to `CN(C)CCNc1ccc2nnn3c4ccc(O)cc4c(=O)c1c23`, in the assay with HeLa, inhibition was half-maximal at 0.1 µg/mL (≈ 0.309 µM) (IC50). The compound further yielded a T/C with P388 [8] of 260%.
In the case of `O=c1c2cc(O)ccc2n2nnc3ccc(NCCNCCO)c1c32`, the IC50 in the assay with HeLa is 0.12 µg/mL (≈ 0.354 µM). In addition, the T/C in the assay on P388 [6] is reported as 210%.
In the assay on HeLa, `COc1ccc2c(c1)c(=O)c1c(NCCN(C)C)ccc3nnn2c31` returned an IC50 of 0.1 µg/mL (≈ 0.296 µM). Besides, the T/C in the assay with P388 [4] is reported as 110%.
Take `Cc1ccc2c(c1)c(=O)c1c(NCCCN(C)C)ccc3nnn2c31`: it took 0.15 µg/mL (≈ 0.447 µM) to reach half-maximal inhibition in the assay with HeLa (IC50).
Take `Cc1ccc2c(c1)c(=O)c1c(NCCN(C)C)ccc3nnn2c31`: the 50% inhibitory concentration (IC50) in the assay with HeLa is 0.17 µg/mL (≈ 0.529 µM). This compound yielded a T/C with P388 [5] of 130%.
For the compound `CCN(CC)CCNc1ccc2nnn3c4ccc([N+](=O)[O-])cc4c(=O)c1c23`, the concentration for half-maximal inhibition (IC50) with HeLa came to 0.12 µg/mL (≈ 0.315 µM). The T/C with P388 [6] worked out at 122%.
The matching figures for `COc1ccc2c(c1)c(=O)c1c(NCCNCCO)ccc3nnn2c31`: 0.09 µg/mL (≈ 0.255 µM) and 120%.
In the assay with HeLa, `CN(C)CCNc1ccc2nnn3c4ccc(Cl)cc4c(=O)c1c23` yielded a 50% inhibitory concentration (IC50) of 0.1 µg/mL (≈ 0.293 µM). The compound further yielded a T/C with P388 [4] of 110%.
In the case of `O=C1c2ccccc2C(=O)c2c(NCCNCCO)ccc(NCCNCCO)c21` [AMETANTRONE], in the assay on HeLa, half-maximal inhibition (IC50) required 0.17 µg/mL (≈ 0.412 µM). This compound also showed a T/C in the assay on P388 [9] of 300%.
Turning to `O=c1c2ccccc2n2nnc3ccc(NCCNCCO)c1c32`, in the assay on HeLa, the IC50 was 0.29 µg/mL (≈ 0.897 µM). Besides, in the assay with P388 [1], the T/C amounted to 133%.
`O=c1c2cc(Cl)ccc2n2nnc3ccc(NCCNCCO)c1c32`: the IC50 with HeLa amounted to 0.16 µg/mL (≈ 0.447 µM). Moreover, the T/C in the assay on P388 [4] is 133%.
In the assay with HeLa, `O=c1c2cc([N+](=O)[O-])ccc2n2nnc3ccc(NCCNCCO)c1c32` registered an IC50 of 0.12 µg/mL (≈ 0.326 µM). The T/C in the assay with P388 [4] came out at 133%.
`Cc1ccc2c(c1)c(=O)c1c(NCCNCCO)ccc3nnn2c31` came in with an IC50 in the assay with HeLa of 0.24 µg/mL (≈ 0.711 µM).

Broadly, the IC50 is the midpoint of a concentration-inhibition curve. A high value points to weaker potency. What is called T/C is the ratio of treated to control.
